Measured values pooled from the literature.
Protocols differ between the studies behind these lines.
Target: G protein-coupled receptor kinase 6 (GRK6, Homo sapiens, UniProt P43250)

effect on	action	method	tested at	endpoint	result	SMILES
enzyme activity	inhibitor	–	1 µM	inhibition	0%	COc1cc2ncnc(Nc3ccc(Oc4ccccc4)cc3C)c2cc1OC
cell-free assay	–	–	10 µM	remaining signal	100%	Cc1ccc(NC(=O)c2ccc(C)c(C(F)(F)F)c2)cc1C#Cc1nn(C2CCC(O)CC2)c2ncnc(N)c12 (stereo not shown)
enzyme activity	inhibitor	–	5 µM	remaining activity	97.9%	O=C(Nc1cnn(-c2csc(C(=O)NC3COC3)c2)c1)Nc1ccccc1Cl
enzyme activity	inhibitor	–	0.3 µM	inhibition	31%	CCN(CC)CCNC(=O)c1c(C)[nH]c(/C=C2\C(=O)Nc3ccc(F)cc32)c1C
enzyme activity	inhibitor	–	1 µM	inhibition	< 10%	CCCS(=O)(=O)Nc1ccc(F)c(C(=O)c2c[nH]c3ncc(-c4ccc(Cl)cc4)cc23)c1F
cell-free assay	–	–	0.5 µM	remaining signal	89.6%	O=C1Nc2ccc(Cl)cc2C1=Cc1cc(Cl)c(O)c(Cl)c1
enzyme activity	inhibitor	–	1 µM	remaining activity	100%	COc1cc(Cl)c(C(=O)N[C@@H](CN[C@H]2CC[C@@H](N)CC2)Cc2ccc(C#N)cc2)cc1-c1ccc(CN[C@H](C)c2ccc(C)cc2)o1
enzyme activity	inhibitor	radiometric	1 µM	remaining activity	81%	Cc1cnc(NC2CCOCC2)nc1-n1cnc(C(=O)NC(CN)c2cc(F)cc(Cl)c2)c1 (stereo not shown)
enzyme activity	inhibitor	radiometric	1 µM	remaining activity	79%	CC(C)(C)c1nc(-c2cccc(NS(=O)(=O)c3c(F)cccc3F)c2F)c(-c2ccnc(N)n2)s1
enzyme activity	inhibitor	–	10 µM	inhibition	1%	CNC(=O)c1cc(Oc2ccc(NC(=O)Nc3ccc(Cl)c(C(F)(F)F)c3)cc2)ccn1
enzyme activity	inhibitor	–	1 µM	inhibition	9%	CN1CC(Oc2cnc(C#N)cc2-c2ccn3nc(NC(=O)C4CC4)cc3c2)C1
enzyme activity	inhibitor	–	1 µM	activity vs control	109%	Cc1ccc(C(=O)NCc2ccsc2)cc1C#Cc1cn(C(C)C)c2ncnc(N)c12
enzyme activity	inhibitor	–	0.3 µM	inhibition	11%	Cc1ccc(Nc2nccc(N(C)c3ccc4c(C)n(C)nc4c3)n2)cc1S(N)(=O)=O
